Statin myotox sup: protects C2C12 myotubes from simvastatin toxicity. ATP luminescence, 48 h; scaled: DMSO 0, geranylgeraniol control 100. rescue of ATP level, % at 7.49 µM. 330,000 compounds, 0.78% hits;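 active = mean ATP rescue above about 67%, or every replicate alone reaching that limit, limit read from the data, passing the limit was not always enough; inconclusive = no clear call, values can overlap the other calls; inactive = mean under the limit and some replicate under it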;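 also: myotubes were challenged with 10 µM simvastatin during compound exposure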
DENV2 CPE: protects cells from dengue virus 2 cytopathic effect | DENV2-infected cells, cytopathic effect rescue, plate reader | CPE inhibition, % at 9.99 µM | 350,000 compounds, 1.7% hits; in the data active = CPE inhibition above about 20%, passing the limit was not always enough; inconclusive = no clear call, values can overlap the other calls; tested in BHK-21 cells
E-selectin induc: E-selectin induction on HUVECs; P16581; 260,000 compounds, 0.37% hits; AID 686992; activation, % at 7.58 µM; HUVEC E-selectin immunofluorescence imaging; normalized: neutral wells 0, TNF-alpha wells 100;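 active = mean E-selectin-positive cell signal at least 10% of the positive control, reached in at least 60% of replicates, without over 20% cell loss; inconclusive = no rule given, readout overlaps actives, possibly toxicity-flagged; inactive = the rest, including those meeting only one limit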
Target sequence (P16581 whole entry, looked up): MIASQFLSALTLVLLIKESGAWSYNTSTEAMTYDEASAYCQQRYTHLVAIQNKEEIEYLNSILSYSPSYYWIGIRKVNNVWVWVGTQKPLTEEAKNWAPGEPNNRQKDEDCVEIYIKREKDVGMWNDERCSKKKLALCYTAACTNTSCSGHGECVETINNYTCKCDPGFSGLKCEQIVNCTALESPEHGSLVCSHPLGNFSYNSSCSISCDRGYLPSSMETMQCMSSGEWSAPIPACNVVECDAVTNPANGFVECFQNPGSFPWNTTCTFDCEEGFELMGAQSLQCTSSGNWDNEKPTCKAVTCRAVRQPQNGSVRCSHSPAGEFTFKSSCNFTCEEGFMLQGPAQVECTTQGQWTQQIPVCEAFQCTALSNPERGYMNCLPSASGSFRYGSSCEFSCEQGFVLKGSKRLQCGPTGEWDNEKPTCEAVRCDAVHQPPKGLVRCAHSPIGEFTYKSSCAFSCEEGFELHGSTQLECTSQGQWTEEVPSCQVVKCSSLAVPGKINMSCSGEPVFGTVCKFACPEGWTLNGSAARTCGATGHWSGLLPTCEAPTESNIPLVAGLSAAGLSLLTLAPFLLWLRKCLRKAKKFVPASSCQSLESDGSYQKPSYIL
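Material: HUVEC primary endothelial cells; Amount: 3,000 cells per well; Dosing: single concentration; Medium: EGM-2 growth medium on 0.1% gelatin-coated wells; Read-out basis: percent E-selectin-positive cells; Signal: immunofluorescence imaging; Control set: TNF-alpha, DMSO.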
A number is an active result; - = inactive; ? = inconclusive; . = not tested or not shown; ! = a repeat was not active. This is a sample that favours compounds with a hit; in the whole collection about 2.2% have one here.

SMILES	Statin myotox sup	DENV2 CPE	E-selectin induc
O=C(CSCC(=O)N1CCOCC1)Nc1nc(-c2ccc3c(c2)OCO3)cs1	-	-	-
C[C@@H]1CN([C@H](C)CO)C(=O)c2cc(NC(=O)Cn3cnnn3)ccc2O[C@H]1CN(C)C	-	-	.
COc1cccc(NC(=O)COc2cccc3c2CCNC3=O)c1	-	28	.
C[C@H](CO)N1C[C@H](C)[C@H](CN(C)Cc2ccc(C(=O)O)cc2)Oc2ccc(N(C)C)cc2C1=O	-	.	-
C[C@@H]1CN([C@@H](C)CO)C(=O)Cc2cc(NC(=O)c3ccncc3)ccc2O[C@H]1CN(C)S(=O)(=O)c1cn(C)cn1	-	-	-
COc1ccc(C#Cc2ccc([C@H]3[C@H]4CN(C(=O)c5ccc(F)cc5)CC(=O)N4[C@H]3CO)cc2)cc1	.	-	-
CCC(=O)N1[C@@H](CO)[C@H](c2ccccc2)C12CN(C(=O)c1cnccn1)C2	.	-	-
C[C@H](CO)N1C[C@H](C)[C@@H](CN(C)C(=O)Cc2cccnc2)Oc2cc(C3=CCCCC3)ccc2S1(=O)=O	-	-	-
COc1ccc(NC(=O)CCn2c(=S)[nH]c3ccccc3c2=O)cc1	-	-	.
O=C(NC1CC1)C1=C[C@@H](C2CCCCC2)C[C@@H](OCCCCO)O1	-	39!	-
COc1ccc(CN(C)C[C@H]2OCCCC[C@@H](C)Oc3ccc(NC(=O)c4ccccc4)cc3C(=O)N([C@@H](C)CO)C[C@@H]2C)cc1	.	-	-
COc1cccc(CNC(=O)C[C@H]2C=C[C@@H](NC(=O)C3CCOCC3)[C@@H](CO)O2)c1	-	-	-
CS(=O)(=O)N1CCc2cc(C(=O)N3CCN(c4ccc(F)cc4)CC3)ccc21	-	-	.
NS(=O)(=O)c1ccc(CCNCC(=O)N2CCC(Cc3ccccc3)CC2)cc1	85	-	-
CC(C)CC#Cc1cnc2c(c1)C(=O)N([C@@H](C)CO)C[C@@H](C)[C@H](CN(C)C(=O)Cc1cccnc1)O2	-	-	-
CN(C)CC(=O)N1[C@H](CO)[C@H](c2ccc(C#CC3CCCC3)cc2)[C@@H]1C#N	-	-	-
C[C@@H]1CN([C@H](C)CO)C(=O)c2cccc(NC(=O)C3CC3)c2O[C@H]1CN(C)CC1CCCCC1	-	75	-
CC(C)[C@H](C)NC(=O)N(C)C[C@@H]1OCc2ccccc2-c2ccccc2C(=O)N([C@H](C)CO)C[C@@H]1C	-	-	-
OC(CNCc1ccccc1)c1ccccc1 (centres undefined)	-	-	.
CC(C)C#Cc1cnc2c(c1)C(=O)N([C@@H](C)CO)C[C@@H](C)[C@H](CN(C)Cc1cncnc1)O2	-	-	-
C[C@@H]1CN([C@H](C)CO)C(=O)Cc2cc(NC(=O)C3CCCCC3)ccc2O[C@H]1CN(C)Cc1ccc(-c2ccccc2)cc1	98.7	-	-
O=C(c1ccccc1)N1CCN(c2ccccc2)CC1	-	?	-
Cc1ccc(C(=O)OCC(=O)Nc2ccc3c(c2)OCO3)cc1S(=O)(=O)N1CCOCC1	107.6	.	.
C[C@@H]1CN([C@@H](C)CO)C(=O)Cc2cc(NC(=O)C3CCCCC3)ccc2O[C@@H]1CN(C)Cc1ccc(C(F)(F)F)cc1	-	-	-
C[C@@H]1CN([C@H](C)CO)C(=O)c2cc(-c3cccnc3)cnc2O[C@H]1CN(C)Cc1ccccc1	-	.	-
SMILES	Statin myotox sup	DENV2 CPE	E-selectin induc
COC(=O)[C@]12CCCCC=C1N(Cc1ccc(Cl)cc1Cl)C(=O)[C@H](CC(=O)NCC13CC4CC(CC(C4)C1)C3)C2	.	-	-
c1ccc(-c2csc3nnc(SCc4ccc5c(c4)OCCO5)n23)cc1	157	.	.
Cn1c(=O)c2nc(-c3ccccc3)c(-c3ccccc3)nc2n(C)c1=O	.	-	-
CCCC(=O)Nc1ccc2c(c1)OC[C@H](C)N(Cc1ccccn1)C[C@H](C)[C@@H](OC)CN(C)C2=O	.	-	-
O=C(COc1ccccc1F)NCCc1ccc2c(c1)OCCO2	125.7	-	-
Oc1ccc(-c2csc(Nc3ccc4c(c3)OCO4)n2)c(O)c1	131.6	-	-
Cc1ccc(S(=O)(=O)N(C)C[C@@H]2OCCCC[C@@H](C)Oc3ccc(NC(=O)Nc4cccc5ccccc45)cc3C(=O)N([C@H](C)CO)C[C@H]2C)cc1	.	-	-
CC(C)NC(=O)Nc1ccc2c(c1)C(=O)N([C@H](C)CO)C[C@H](C)[C@H](CN(C)Cc1ccc(C(=O)O)cc1)O2	-	-	-
COc1ccc(S(=O)(=O)Nc2cccc3c2O[C@H](CN(C)Cc2ccc(Oc4ccccc4)cc2)[C@H](C)CN([C@@H](C)CO)C3=O)cc1	-	-	-
COc1ccc(C#Cc2ccc([C@H]3[C@H](CO)N4CCCCN(S(=O)(=O)c5ccccc5)C[C@@H]34)cc2)cc1	-	-	-
COc1ccc(CN(C)C[C@H]2OCCCC[C@@H](C)Oc3ccc(NC(=O)Nc4ccccc4)cc3C(=O)N([C@@H](C)CO)C[C@H]2C)cc1	.	-	-
CN1C(=O)c2cc(NC(=O)c3cccc(F)c3)ccc2OC[C@H]2O[C@H](CC(=O)N3CCc4ccccc4C3)CC[C@@H]21	-	78	-
COc1ccc(C(=O)Nc2ccccc2C(=O)N2CCCCCC2)cc1	-	-	.
CC(C)=C(NC(=O)c1ccccc1Cl)C(=O)NCCc1nc2ccccc2[nH]1	-	130	.
CCCC(=O)N1CC2(CN(Cc3cccnc3)C2)c2c([nH]c3cc(OC)ccc23)[C@@H]1CO	.	-	-
COc1ccc(S(=O)(=O)N(C)C[C@H]2Oc3ccc(NS(=O)(=O)c4ccc(C)cc4)cc3C(=O)N([C@H](C)CO)C[C@@H]2C)cc1	.	-	-
O=C(C[C@@H]1C[C@@H]2c3cc(NS(=O)(=O)c4ccc(F)cc4)ccc3O[C@@H]2[C@@H](CO)O1)NCCc1ccccc1	-	-	-
COc1ccc(OC)c(CN2C(=O)CN(S(C)(=O)=O)CC2(C)C(=O)NCc2ccccc2)c1 (centres undefined)	.	32	-
COc1ccccc1NC(=O)C(C)OC(=O)C1CC(=O)N(Cc2ccco2)C1 (centres undefined)	-	-	-
COc1ccc2c3c([nH]c2c1)[C@@H](CO)N(Cc1ccncc1)CC31CCN(C(=O)Cc2ccncc2)CC1	.	-	-
Cc1cccc(C)c1-n1nnnc1C1(C)CCC(=O)N1Cc1cccs1 (centres undefined)	.	57	-
CCc1nn(CCCC(=O)N2CCN(c3ccc(OC)cc3)CC2)c(=O)c2cc3occc3n12	-	-	141
CC=Cc1ccc2n(c1=O)C[C@@H]1[C@@H](CO)[C@H](C(=O)NCC(F)(F)F)[C@H]2N1C(=O)CC (mixture of isomers)	-	-	-
COC(=O)[C@@]1(Cc2ccc(F)cc2)[C@H]2c3cc(C(=O)N(C)C)n(Cc4ccccc4)c3C[C@H]2CN1C(=O)c1ccccc1	.	-	-
COc1ccc(C#Cc2cnc3c(c2)C(=O)N([C@@H](C)CO)C[C@H](C)[C@@H](CN(C)CC2CCCC2)O3)cc1	-	-	-
SMILES	Statin myotox sup	DENV2 CPE	E-selectin induc
COc1ccccc1NC(=O)N1CC(=O)N2[C@H](C1)[C@H](c1ccc(-c3ccc(C)cc3)cc1)[C@@H]2CO	.	-	-
C[C@@H]1CN([C@H](C)CO)C(=O)c2cccc(NS(C)(=O)=O)c2O[C@@H]1CN(C)Cc1ccncc1	-	-	262
COc1ccc(S(=O)(=O)N2CCN(c3ccc4nnc(-c5ccccc5)n4n3)CC2)cc1	111.0	-	-
COC(=O)[C@H]1[C@H](CO)[C@H]2Cn3c(ccc(-c4cccc(F)c4)c3=O)[C@H]2N1C(C)=O	-	-	-
C[C@@H]1CN([C@H](C)CO)C(=O)c2cccc(NC(=O)NC3CCCCC3)c2O[C@@H]1CN(C)Cc1ccc(C(=O)O)cc1	-	?	.
CC(C)C[C@@H](CNCC(=O)[C@H](CC(C)C)NC(=O)c1[nH]cnc1C(=O)N[C@@H](C)CN)NC(=O)c1nc[nH]c1C(=O)N[C@@H](CC(=O)O)C(=O)O	-	86.9	-

Screening data from PubChem.
